Assay results taken from ChEMBL document CHEMBL1926614, “Substituted thiazoles V. synthesis and antitumor activity of novel thiazolo[2,3-b]quinazoline and pyrido[4,3-d]thiazolo[3,2-a]pyrimidine analogues” (2012).

Experiments:
Assay type in all cases: functional
HT-29 = assay: Growth inhibition of human HT-29 cells at 10 uM after 48 hrs by coulter counting; conditions: HT-29, 48 h, read-out: GI
Summary of the method: (§1)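 Single-dose primary screen across the full NCI 60-cell-line panel. Stocks were made in DMSO and diluted in PBS to a final DMSO below 1%. Cultures at 6 × 10⁴ cells/ml were run in duplicate wells alongside PBS/DMSO vehicle controls at 37 °C in humidified 5% CO₂. Data were expressed as percent growth of treated cells.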

NCI-H460 = assay: Growth inhibition of human NCI-H460 cells at 10 uM after 48 hrs by coulter counting; conditions: NCI-H460, 48 h, read-out: GI; summary of the method: as §1
DU-145 = assay: Growth inhibition of human DU145 cells at 10 uM after 48 hrs by coulter counting; conditions: DU-145, 48 h, read-out: GI; summary of the method: as §1
HL-60(TB) = assay: Growth inhibition of human HL-60(TB) cells at 10 uM after 48 hrs by coulter counting; conditions: HL-60, 48 h, read-out: GI
Summary of the method: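 Test compound was dissolved in DMSO and diluted in phosphate-buffered saline to a final DMSO level below 1%. Dilutions were plated in duplicate with cell culture at 6 × 10⁴ cells/ml. Vehicle controls held PBS and DMSO at matching dilutions. Incubation was at 37 °C, humidified, under 5% CO₂. Data were reported as percent growth of treated cells.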

T47D = assay: Growth inhibition of human T47D cells at 10 uM after 48 hrs by coulter counting; conditions: read-out: GI
Summary of the method: (§2)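 Single-dose screen in the NCI 60 human tumor cell line panel (nine subpanels). Compounds dissolved in DMSO and diluted in phosphate buffered saline, keeping final DMSO below 1%. Added in duplicate wells to cells at 6 × 10⁴ cells/ml. Controls held PBS and DMSO at matching dilutions. Incubated at 37 °C, humidified, 5% CO₂. Reported as percent growth of treated cells.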

M14 = assay: Growth inhibition of human M14 cells at 10 uM after 48 hrs by coulter counting; conditions: M14, 48 h, read-out: GI; summary of the method: as §1
MOLT-4 = assay: Growth inhibition of human MOLT4 cells at 10 uM after 48 hrs by coulter counting; conditions: MOLT-4, 48 h, read-out: GI; summary of the method: as §1
NCI-H522 = assay: Growth inhibition of human NCI-H522 cells at 10 uM after 48 hrs by coulter counting; conditions: NCI-H522, 48 h, read-out: GI; summary of the method: as §1
UACC-62 = assay: Growth inhibition of human UACC62 cells at 10 uM after 48 hrs by coulter counting; conditions: UACC-62, 48 h, read-out: GI; summary of the method: as §2
CCRF-CEM = assay: Growth inhibition of human CCRF-CEM cells at 10 uM after 48 hrs by coulter counting; conditions: read-out: GI; summary of the method: as §1
U-251 = assay: Growth inhibition of human U251 cells at 10 uM after 48 hrs by coulter counting; conditions: U-251, 48 h, read-out: GI; summary of the method: as §2
HCC 2998 = assay: Growth inhibition of human HCC2998 cells at 10 uM after 48 hrs by coulter counting; conditions: HCC 2998, 48 h, read-out: GI; summary of the method: as §1
BT-549 = assay: Growth inhibition of human BT549 cells at 10 uM after 48 hrs by coulter counting; conditions: BT-549, 48 h, read-out: GI; summary of the method: as §1
MCF7 = assay: Growth inhibition of human MCF7 cells at 10 uM after 48 hrs by coulter counting; conditions: MCF7, 48 h, read-out: GI; summary of the method: as §1
A549 = assay: Growth inhibition of human A549 cells at 10 uM after 48 hrs by coulter counting; conditions: A549, 48 h, read-out: GI; summary of the method: as §1
[1] = Growth inhibition of human NCI-322M cells at 10 uM after 48 hrs by coulter counting; conditions: read-out: GI; summary of the method: as §1
CAKI-1 = assay: Growth inhibition of human Caki1 cells at 10 uM after 48 hrs by coulter counting; conditions: CAKI-1, 48 h, read-out: GI; summary of the method: as §1
K562 = assay: Growth inhibition of human K562 cells at 10 uM after 48 hrs by coulter counting; conditions: K562, 48 h, read-out: GI; summary of the method: as §1
SK-MEL-2 = assay: Growth inhibition of human SK-MEL-2 cells at 10 uM after 48 hrs by coulter counting; conditions: SK-MEL-2, 48 h, read-out: GI; summary of the method: as §1
SNB-75 = assay: Growth inhibition of human SNB75 cells at 10 uM after 48 hrs by coulter counting; conditions: SNB-75, 48 h, read-out: GI; summary of the method: as §1
HOP-62 = assay: Growth inhibition of human HOP62 cells at 10 uM after 48 hrs by coulter counting; conditions: HOP-62, 48 h, read-out: GI; summary of the method: as §1
ACHN = assay: Growth inhibition of human ACHN cells at 10 uM after 48 hrs by coulter counting; conditions: read-out: GI; summary of the method: as §1
SNB-19 = assay: Growth inhibition of human SNB19 cells at 10 uM after 48 hrs by coulter counting; conditions: SNB-19, 48 h, read-out: GI; summary of the method: as §1
UACC-257 = assay: Growth inhibition of human UACC257 cells at 10 uM after 48 hrs by coulter counting; conditions: UACC-257, 48 h, read-out: GI; summary of the method: as §2
SK-MEL-28 = assay: Growth inhibition of human SK-MEL-28 cells at 10 uM after 48 hrs by coulter counting; conditions: SK-MEL-28, 48 h, read-out: GI; summary of the method: as §1
NCI-H23 = assay: Growth inhibition of human NCI-H23 cells at 10 uM after 48 hrs by coulter counting; conditions: NCI-H23, 48 h, read-out: GI; summary of the method: as §1
SK-MEL-5 = assay: Growth inhibition of human SK-MEL-5 cells at 10 uM after 48 hrs by coulter counting; conditions: SK-MEL-5, 48 h, read-out: GI; summary of the method: as §1
NCI/ADR-RES = assay: Growth inhibition of human NCI/ADR-RES cells at 10 uM after 48 hrs by coulter counting; conditions: read-out: GI; summary of the method: as §1
EKVX = assay: Growth inhibition of human EKVX cells at 10 uM after 48 hrs by coulter counting; conditions: read-out: GI; summary of the method: as §1
SF-295 = assay: Growth inhibition of human SF295 cells at 10 uM after 48 hrs by coulter counting; conditions: SF-295, 48 h, read-out: GI; summary of the method: as §1
HCT-116 = assay: Growth inhibition of human HCT116 cells at 10 uM after 48 hrs by coulter counting; conditions: HCT-116, 48 h, read-out: GI; summary of the method: as §1
A498 = assay: Growth inhibition of human A498 cells at 10 uM after 48 hrs by coulter counting; conditions: A498, 48 h, read-out: GI; summary of the method: as §1
KM12 = assay: Growth inhibition of human KM12 cells at 10 uM after 48 hrs by coulter counting; conditions: KM12, 48 h, read-out: GI; summary of the method: as §1
SF-268 = assay: Growth inhibition of human SF268 cells at 10 uM after 48 hrs by coulter counting; conditions: SF-268, 48 h, read-out: GI; summary of the method: as §1
UO-31 = assay: Growth inhibition of human UO31 cells at 10 uM after 48 hrs by coulter counting; conditions: UO-31, 48 h, read-out: GI; summary of the method: as §2
SF-539 = assay: Growth inhibition of human SF539 cells at 10 uM after 48 hrs by coulter counting; conditions: SF-539, 48 h, read-out: GI; summary of the method: as §1
MDA-MB-435 = assay: Growth inhibition of human MDA-MB-435 cells at 10 uM after 48 hrs by coulter counting; conditions: MDA-MB-435, 48 h, read-out: GI; summary of the method: as §1
OVCAR-4 = assay: Growth inhibition of human OVCAR4 cells at 10 uM after 48 hrs by coulter counting; conditions: OVCAR-4, 48 h, read-out: GI; summary of the method: as §1
IGROV-1 = assay: Growth inhibition of human IGROV1 cells at 10 uM after 48 hrs by coulter counting; conditions: IGROV-1, 48 h, read-out: GI; summary of the method: as §1
NCI-H226 = assay: Growth inhibition of human NCI-H226 cells at 10 uM after 48 hrs by coulter counting; conditions: NCI-H226, 48 h, read-out: GI; summary of the method: as §1
LOX IMVI = assay: Growth inhibition of human LOXIMVI cells at 10 uM after 48 hrs by coulter counting; conditions: read-out: GI; summary of the method: as §1
RPMI-8226 = assay: Growth inhibition of human RPMI8226 cells at 10 uM after 48 hrs by coulter counting; conditions: RPMI-8226, 48 h, read-out: GI; summary of the method: as §1

In the case of C1=CN2C(=NC3=C(CCC/C3=C\c3cccs3)C2c2cccs2)S1 (configuration not stated), the inhibition of growth at 10 µM (HT-29) is reported as > 10%, the inhibition of growth at 10 µM (NCI-H460) is reported as > 10% and the inhibition of growth at 10 µM (DU-145) is reported as > 10%. The inhibition of growth at 10 µM (HL-60(TB)) was > 10%, the inhibition of growth at 10 µM (T47D) was > 10% and the inhibition of growth at 10 µM (M14) was > 10%. The inhibition of growth at 10 µM (MOLT-4) was > 10%, the inhibition of growth at 10 µM (NCI-H522) was > 10% and the inhibition of growth at 10 µM (UACC-62) was > 10%. The inhibition of growth at 10 µM (CCRF-CEM) was > 10%, the inhibition of growth at 10 µM (U-251) was > 10% and the inhibition of growth at 10 µM (HCC 2998) was > 10%. The inhibition of growth at 10 µM (BT-549) was > 10%, the inhibition of growth at 10 µM (MCF7) was > 10% and the inhibition of growth at 10 µM (A549) was > 10%. For the same molecule, the inhibition of growth at 10 µM [1] was > 10%, the inhibition of growth at 10 µM (CAKI-1) was > 10% and the inhibition of growth at 10 µM (K562) was > 10%. For the same molecule, the inhibition of growth at 10 µM (SK-MEL-2) was > 10%, the inhibition of growth at 10 µM (SNB-75) was 10.4% and the inhibition of growth at 10 µM (HOP-62) was > 10%. The inhibition of growth at 10 µM (ACHN) was > 10%, the inhibition of growth at 10 µM (SNB-19) was > 10% and the inhibition of growth at 10 µM (UACC-257) was > 10%. For the same molecule, the inhibition of growth at 10 µM (SK-MEL-28) was > 10%, the inhibition of growth at 10 µM (NCI-H23) was > 10% and the inhibition of growth at 10 µM (SK-MEL-5) was > 10%. The inhibition of growth at 10 µM (NCI/ADR-RES) was > 10%, the inhibition of growth at 10 µM (EKVX) was > 10% and the inhibition of growth at 10 µM (SF-295) was > 10%. For the same molecule, the inhibition of growth at 10 µM (HCT-116) was > 10%, the inhibition of growth at 10 µM (A498) was > 10% and the inhibition of growth at 10 µM (KM12) was > 10%. The inhibition of growth at 10 µM (SF-268) was > 10%, the inhibition of growth at 10 µM (UO-31) was 28.7% and the inhibition of growth at 10 µM (SF-539) was > 10%. For the same molecule, the inhibition of growth at 10 µM (MDA-MB-435) was > 10%, the inhibition of growth at 10 µM (OVCAR-4) was > 10% and the inhibition of growth at 10 µM (IGROV-1) was > 10%. The inhibition of growth at 10 µM (NCI-H226) was > 10%, the inhibition of growth at 10 µM (LOX IMVI) was 13% and the inhibition of growth at 10 µM (RPMI-8226) was > 10%.
